Compound activity as filed in PubChem BioAssay.
Most compounds without a hit are left out; they make up all but 1.2% or so of the library.
PERK inh = human PERK inhibition, primary cell-based screen | CHO PERK-DD fusion, SEAP luminescence translation reporter | inhibition, % at 5.6 µM | 0.17% of 220,000 active;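 active = inhibition above the mean inhibition of all tested compounds plus 3 SD, set separately per screening campaign, cut at about 2.9% in these data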;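 also: PERK kinase domain activated by AP20187 dimerizer at 100 nM; 0% = DMSO with dimerizer and 100% = rapamycin at 8.4 µM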
Target sequence (Q9NZJ5 whole entry, looked up, the tested form may be a part): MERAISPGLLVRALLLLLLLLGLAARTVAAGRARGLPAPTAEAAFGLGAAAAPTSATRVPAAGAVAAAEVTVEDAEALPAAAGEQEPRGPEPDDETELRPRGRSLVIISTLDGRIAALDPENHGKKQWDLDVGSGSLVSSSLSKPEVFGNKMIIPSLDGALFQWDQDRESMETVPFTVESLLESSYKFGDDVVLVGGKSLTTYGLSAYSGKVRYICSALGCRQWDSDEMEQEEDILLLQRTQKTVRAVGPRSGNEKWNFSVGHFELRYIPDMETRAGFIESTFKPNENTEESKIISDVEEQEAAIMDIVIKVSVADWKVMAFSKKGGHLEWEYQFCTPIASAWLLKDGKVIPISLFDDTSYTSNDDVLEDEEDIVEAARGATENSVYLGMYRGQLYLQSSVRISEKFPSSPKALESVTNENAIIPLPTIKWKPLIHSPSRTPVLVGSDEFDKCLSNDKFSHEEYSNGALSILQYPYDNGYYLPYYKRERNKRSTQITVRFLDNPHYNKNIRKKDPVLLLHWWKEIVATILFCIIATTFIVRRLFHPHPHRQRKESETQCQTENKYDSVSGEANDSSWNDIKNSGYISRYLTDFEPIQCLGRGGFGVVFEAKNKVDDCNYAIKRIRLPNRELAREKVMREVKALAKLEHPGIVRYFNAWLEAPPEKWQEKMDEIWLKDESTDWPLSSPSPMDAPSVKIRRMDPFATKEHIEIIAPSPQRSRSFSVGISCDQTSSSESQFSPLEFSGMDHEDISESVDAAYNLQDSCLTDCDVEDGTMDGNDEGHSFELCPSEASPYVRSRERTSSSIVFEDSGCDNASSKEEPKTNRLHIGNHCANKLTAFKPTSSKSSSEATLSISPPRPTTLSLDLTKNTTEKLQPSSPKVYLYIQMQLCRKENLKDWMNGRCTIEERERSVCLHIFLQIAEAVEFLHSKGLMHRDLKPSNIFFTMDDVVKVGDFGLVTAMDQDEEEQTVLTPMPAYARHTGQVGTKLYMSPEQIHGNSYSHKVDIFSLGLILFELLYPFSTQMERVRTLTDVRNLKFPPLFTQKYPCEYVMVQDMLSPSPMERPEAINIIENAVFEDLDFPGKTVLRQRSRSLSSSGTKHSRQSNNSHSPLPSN
HSV replic up = HSV replication enhancement; maximum fold increase; AID 1956; HSV replication augmentation in cells, fold increase; 0.005% of 220,000 active; in the data active = maximum fold increase above about 1.5; tested in PC3 cells
TbHK1 inh = blocks Trypanosoma brucei hexokinase 1 activity; recombinant TbHK1, G6PDH-coupled NADH A340; inhibition, % at 10 µM; AID 1430; 0.11% of 220,000 active;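 active = inhibition of 50% or more in the single-dose primary screen; inactive = inhibition below 50%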
HKDC1 inhibitor = HKDC1 (human) hexokinase inhibition | AID 493160 | recombinant HKDC1, G6PDH/diaphorase resazurin coupled fluorescence | inhibition, % at 20 µM | Q2TB90 | 0.16% of 340,000 active;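 active = inhibition above about 35% when tested at 20 µM, limit read from the data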;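 also: plate controls were DMSO wells with enzyme for no effect and DMSO wells lacking enzyme for full effect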
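Test system: HK5 enzyme. Quantity: 5 µg/mL HK5 final. Reagent: glucose and ATP substrates. Schedule: 90 min reaction incubation at room temperature, dark. Technique: resazurin-to-resorufin fluorescence via G6PDH and diaphorase coupling, 525/613 nm. Control set: DMSO wells with and without enzyme mix.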
Dynein transport = dynein cargo transport inhibition; 3617.4 mouse cells, GR-EGFP nuclear translocation imaging; test concentration mostly 20 µM; stimulated with dexamethasone, 1 µM; hits give low values; z-score, hits read low; 0.47% of 220,000 active; AID 1381;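 active = plate z-score of nuclear minus cytoplasmic receptor signal below a set negative limit, without overly bright fluorescence or cell loss, cut at about -3.5 in these data, passing the limit was not always enough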;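 also: z-score of nuclear minus cytoplasmic ring GR-EGFP intensity difference per well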
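Also added: dexamethasone, 1.0 µM final. Medium: tet-free, stripped-serum medium. Detection: fixed, Hoechst-stained cells imaged at 10x for EGFP. Read-out: nuclear-to-cytoplasmic GR-EGFP distribution per well. Times: induction 48 h, compound 1 h, agonist 30 min.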
Autophagy HCS = modulators of autophagy. AID 463193. calls only at 10 µM (by protocol). 0.98% of 190,000 active. MEF GFP-LC3 puncta imaging; test concentration mostly 10 µM;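 active = percentage of spot-positive cells more than 3 SD above its plate mean, without a fluorescence outlier flag or 80% toxicity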;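 also: spot-positive cell cutoff set from DMSO-treated cells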
Active calls of the source: *; i = inactive; ? = inconclusive; . = no result shown; + = active, no number.

SMILES | PERK inh | HSV replic up | TbHK1 inh | HKDC1 inhibitor | Dynein transport | Autophagy HCS
c1ccc(-c2cc3ccccc3nc2N2CCCC2)cc1 | -1 | i | -1 | -2 | 0.15 | i
O=S(=O)(c1ccc(S(=O)(=O)N2CCCC2)cc1)N1CCCCC1 | . | . | . | -7 | . | .
C/C(=N\OC(=O)c1ccc(F)cc1)c1nccs1 | 3.2* | i | -1 | -4 | 0.69 | i
COc1ccc(O)c(C2=Nc3ccccc3N=C(c3ccco3)C2)c1 | 0 | i | -7 | 5 | -0.14 | i
CCOC(=O)N1CCN(S(=O)(=O)c2ccc(C(=O)Nc3nnc(C4CC4)o3)cc2)CC1 | 1 | i | -6 | 10 | -0.096 | i
Cc1ccc(OCCC(=O)OCC(=O)N2CCN(S(=O)(=O)c3ccc(C)cc3)CC2)cc1 | . | . | . | 2 | . | .
CCOc1ccccc1NC(=O)/C(C#N)=C/c1c(C)nn(-c2ccc(F)cc2)c1Cl | 0 | i | -5 | -2 | -0.027 | i
CC(C)N1CCc2c(sc(NC(=O)c3ccc(S(=O)(=O)N4CCc5ccccc54)cc3)c2C(N)=O)C1 | 1 | i | -22 | 4 | -2.4 | +
O=C(COC(=O)c1ccc(Br)c(S(=O)(=O)N2CCOCC2)c1)NC1CC1 | . | . | . | -7 | . | .
Cc1cc(=O)[nH]c(SCC(=O)Nc2ccc3c(c2)OCCO3)n1 | 3.3* | i | -5 | 0 | 0.98 | i
CN(C(=O)CSc1n[nH]c(-c2cccs2)n1)C1CCS(=O)(=O)C1 (configuration not stated) | . | . | . | -4 | . | .
CCC(OC(=O)c1cccs1)C(=O)NCc1ccc(C)cc1 (configuration not stated) | 0 | i | 1 | -3 | 0.6 | +
COc1ccc2c(c1)c(CC(=O)OCC(=O)O)c(C)n2C(=O)c1ccc(Cl)cc1 | 0 | i | -10 | -2 | 2.5 | +
Nc1nc(-c2ccc(Br)cc2)cs1 | 0 | i | 3 | 3 | -0.15 | i
CC(=O)NC1C(=O)N(CCc2ccccc2)c2ccc(Br)cc21 (configuration not stated) | -2 | . | -7 | -3 | 0.084 | i
N#Cc1c(Cl)nsc1NC(=O)c1ccccc1 | 0 | i | -14 | -1 | 0.19 | +
CC(C)n1nnnc1-c1cc(Cl)cc(Cl)c1 | 3.5* | i | 4 | -12 | 0.51 | i
Cc1ccc2nc(NCc3ccccc3)[nH]c2c1 | -1 | i | 5 | -3 | 0.43 | +
Cc1ccc(-c2[nH]ncc2/C=N/n2c(COc3ccccc3)nc3ccccc3c2=O)cc1 | 0 | i | 1 | -6 | 0.98 | +
COc1ccc2c(C)nc(Nc3nc(C)cc(=O)[nH]3)nc2c1 | 0 | . | -13 | . | -0.11 | +
CCOC(=O)N1CCN(S(=O)(=O)c2ccc(C(=O)Nc3nc4c(s3)CC(C)CC4)cc2)CC1 (configuration not stated) | 1 | . | -1 | -4 | -0.22 | +
CCCc1ccc(OCc2ccccc2)c2c(=O)cc(C(=O)OCC)oc12 | 3.1* | i | -2 | -3 | -0.57 | .
CC(C)CC(=O)NC(=S)Nc1ccc(S(=O)(=O)Nc2nccs2)cc1 | 1 | i | 23 | -2 | -0.25 | +
CC(C)c1cc(=O)oc2c3c4c(cc12)CCCN4CCC3 | 0 | ? | -19 | 5 | 0.66 | i
CC(=O)Nc1c(I)c(C(=O)N[C@H]2C(O)O[C@H](CO)[C@@H](O)[C@@H]2O)c(I)c(N(C)C(C)=O)c1I (some centres not stated) | . | . | . | 3 | . | .
SMILES | PERK inh | HSV replic up | TbHK1 inh | HKDC1 inhibitor | Dynein transport | Autophagy HCS
CC(C)N1CC=C2C(C#N)=C(N)C(C#N)(C#N)C(c3ccccc3)C2C1 (configuration not stated) | 1 | ? | -7 | 12 | -3 | ?
Cc1cccc(Oc2cc([N+](=O)[O-])cc3c2C(=O)Nc2ccccc2O3)c1 | 0 | i | 12 | -2 | 2.6 | i
CCCCC(CCCC)=N/N=C/c1c(O)n(CC)c2cc(C3=NNC(=O)CC3)ccc12 | 1 | i | -16 | 5 | 0.17 | +
Nc1ccc(C(=O)N/N=C\C=C\c2ccc([N+](=O)[O-])cc2)cc1 | 0 | i | -7 | 12 | 0.86 | +
CSCCC(NC(=O)c1ccccc1Br)C(=O)NNC(=O)C1COc2ccccc2O1 (configuration not stated) | . | . | . | -8 | . | .
CN(C)S(=O)(=O)c1cccc(N=C2NN=C(c3ccccc3)CS2)c1 | 0 | i | -8 | -281 | 0.66 | i
O=C(c1ccc(Br)o1)N1CCN(c2ccccc2F)CC1 | 1 | i | -9 | -4 | -0.81 | +
CCOc1cc(NC(=O)c2cnccn2)c(OCC)cc1NC(=O)c1cccc(F)c1 | 1 | i | -11 | . | 1.3 | +
Cc1cc(C)c(CN2CCN(CCCn3ccc(NC(=O)OCc4ccccc4)nc3=O)CC2)c(C)c1 | . | . | . | -1 | . | .
CC(=O)c1nn(-c2cccc(C)c2)cc1C(=O)c1cccc(Br)c1 | . | . | . | -2 | . | .
O=C1C2C3C=CC(CO)(O3)C2C(=O)N1c1ccccc1-c1ccccc1 (configuration not stated) | 0 | i | 2 | -4 | -5.7* | i
COc1ccc(-c2nc(SCC(=O)NC3CCCCC3)n[nH]2)cc1 | . | . | . | -4 | . | .
COc1cc(OC)cc(C(=O)Nc2ccc(-c3nc4ccccc4o3)cc2)c1 | -1 | i | -31 | 0 | 0.72 | +
O=C(c1ccco1)[C@@H]1[C@@H]2C(=O)N(c3ccc(F)cc3)C(=O)[C@@H]2C2c3ccccc3C=CN21 (some centres not stated) | 3.0* | i | -10 | . | 1.7 | i
CC(=O)c1cccc(OC(=O)Oc2cccc(C(C)=O)c2)c1 | . | . | . | -2 | . | .
CN(C)N(C(=O)c1cc(-c2cccs2)nn1-c1ccccc1)C1CCS(=O)(=O)C1 (configuration not stated) | . | . | . | -6 | . | .
COc1ccc(-c2cc(C(=O)NCc3cccs3)no2)cc1 | 0 | i | -38 | -2 | -0.47 | .
CCn1c(=N)n(CC(=O)c2cccc([N+](=O)[O-])c2)c2ccccc21 | -1 | i | -8 | -4 | 3.4 | i
CCN(CC)c1ccc(/C=C/C(=O)c2cccnc2)cc1 | 0 | i | -10 | 8 | 0.48 | i
CCOC(=O)C1(Cc2cccc(Cl)c2)CCCN(C(=O)c2cc(C(C)C)nn2C)C1 (configuration not stated) | . | . | . | -1 | . | .
CCOC(=O)c1c(-c2ccccc2)csc1NC(=O)/C(C#N)=C/c1ccc(OC)c(OC)c1 | 0 | i | -4 | -6 | 4.3 | +
COc1cccc(C2c3c(C)nn(-c4ccc([N+](=O)[O-])cc4)c3N=C3C(=O)Nc4ccccc4N32)c1 (configuration not stated) | 0 | i | -20 | 1 | 0.81 | +
O=C(Nc1ccccc1)Nc1ncc([N+](=O)[O-])s1 | 0 | i | 9 | 2 | 1.4 | +
CCN(C[C@H]1N[C@@](Cc2ccccc2)(C(=O)OC)[C@H]2C(=O)N(C)C(=O)[C@@H]12)S(=O)(=O)c1ccc(-c2ccccc2)cc1 | . | . | . | -1 | . | .
